Experimental data reported in ChEMBL document CHEMBL4257441, “Protection effect of intracellular melanin from Lachnum YM156 and Haikunshenxi capsule combination on adenine-induced chronic renal failure in mice” (Medchemcomm, 2017).
Calls of active or inactive are those of the source. The rule behind the calls is not given here.

Experiments:
[1] = tested on: Mus musculus; assay: Protective effect against adenine-induced chronic renal failure in Kunming mouse assessed as nephridial TNF-alpha levels at 100 mg/kg, ig qd administered for 4 successive weeks (reference value: 250.15 +/- 8.10 pg/ml); format: functional
[2] = tested on: Mus musculus; assay: Protective effect against adenine-induced chronic renal failure in Kunming mouse assessed as nephridial MDA levels at 200 mg/kg, ig qd administered for 4 successive weeks with haikunshenxi capsule by thiobarbituric acid method (reference value: 5.05 +/- 0.15 nmol/ml); format: functional
[3] = tested on: Mus musculus; assay: Protective effect against adenine-induced chronic renal failure in ig dosed Kunming mouse assessed as decrease in nephridial IL-1beta levels administered as qd for 4 successive weeks; format: functional, organism-based
Procedure, shortened: (§1)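 CRF model made by chronic dietary adenine in male Kunming mice (20 ± 5 g); oral dosing at 100 or 200 mg kg–1, alone or with Haikunshenxi capsule; ten mice per group. Kidney tissue TNF-α, IL-1β and IL-6 measured as pg per mg protein, and iNOS activity as U mg–1 protein.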

[4] = tested on: Mus musculus; assay: Protective effect against adenine-induced chronic renal failure in ig dosed Kunming mouse assessed as increase in nephridial CAT levels administered as qd for 4 successive weeks with haikunshenxi capsule by visible spectrometry method; format: functional, organism-based
Procedure, shortened: (§2)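 Male Kunming mice (20 ± 5 g) given dietary adenine to induce CRF, then dosed orally at 100 or 200 mg kg–1, with or without Haikunshenxi capsule; n = 10 per group. Kidney homogenate assayed for SOD and CAT (U mg–1 protein), GSH-Px (U L–1), GSH (mg g–1 protein) and MDA (nmol mL–1).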

[5] = tested on: Mus musculus; assay: Protective effect against adenine-induced chronic renal failure in Kunming mouse assessed as nephridial SOD levels at 100 mg/kg, ig qd administered for 4 successive weeks with haikunshenxi capsule by hydroxylamine method (reference value: 30.45 +/- 1.12 U/mg); format: functional
[6] = tested on: Mus musculus; assay: Protective effect against adenine-induced chronic renal failure in Kunming mouse assessed as nephridial MDA levels at 100 mg/kg, ig qd administered for 4 successive weeks by thiobarbituric acid method (reference value: 5.05 +/- 0.15 nmol/ml); format: functional
[7] = tested on: Mus musculus; assay: Protective effect against adenine-induced chronic renal failure in ig dosed Kunming mouse assessed as decrease in nephridial iNOS levels administered as qd for 4 successive weeks; format: functional, organism-based; procedure, shortened: as §1
[8] = tested on: Mus musculus; assay: Protective effect against adenine-induced chronic renal failure in Kunming mouse assessed as reduction in renal tubular atrophy at 200 mg/kg, ig qd administered for 4 successive weeks with haikunshenxi capsule by haematoxylin and eosin dye-based optical microscopic method; format: functional, organism-based
Procedure, shortened: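 Kidneys were taken from male Kunming mice given an adenine diet plus oral melanin (100 or 200 mg kg–1), with or without Haikunshenxi capsule, ten per group. Histological sections were examined at 400× for glomeruli, tubules, adenine crystals, tubular atrophy and interstitial fibrosis.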

[9] = tested on: Mus musculus; assay: Protective effect against adenine-induced chronic renal failure in Kunming mouse assessed as nephridial CAT levels at 200 mg/kg, ig qd administered for 4 successive weeks with haikunshenxi capsule by visible spectrometry method (reference value: 44.13 +/- 1.25 U/mg); format: functional
[10] = tested on: Mus musculus; assay: Protective effect against adenine-induced chronic renal failure in Kunming mouse assessed as nephridial IL-1beta levels at 100 mg/kg, ig qd administered for 4 successive weeks with haikunshenxi capsule (reference value: 18.34 +/- 0.25 pg/ml); format: functional
[11] = Cytotoxicity against human HepG2 cells assessed as cell viability at 1 to 300 ug/ml after 24 hrs by MTT assay relative to control; format: cell-based; conditions: read-out: Activity
Procedure, shortened: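 HepG2 cells exposed to the melanin were read by MTT absorbance. Viability (% of control) is calculated as treated-well absorbance ×100 / control-well absorbance.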

[12] = tested on: Mus musculus; assay: Protective effect against adenine-induced chronic renal failure in Kunming mouse assessed as nephridial IL-1beta levels at 200 mg/kg, ig qd administered for 4 successive weeks with haikunshenxi capsule (reference value: 18.34 +/- 0.25 pg/ml); format: functional
[13] = tested on: Mus musculus; assay: Protective effect against adenine-induced chronic renal failure in Kunming mouse assessed as nephridial GSH levels at 100 mg/kg, ig qd administered for 4 successive weeks with haikunshenxi capsule by colorimetric method (reference value: 3.05 +/- 0.11 mg/g); format: functional
[14] = tested on: Mus musculus; assay: Protective effect against adenine-induced chronic renal failure in ig dosed Kunming mouse assessed as increase in nephridial GSH-PX levels administered as qd for 4 successive weeks with haikunshenxi capsule by colorimetric method; format: functional, organism-based; procedure, shortened: as §2
[15] = tested on: Mus musculus; assay: Protective effect against adenine-induced chronic renal failure in Kunming mouse assessed as kidney index at 100 mg/kg, ig qd administered for 4 successive weeks measured 24 hrs post last dose (reference value: 1.94 +/- 0.03 mg/g); format: functional
Procedure, shortened: (§3)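 Male Kunming mice (20 ± 5 g) were housed on a 12 h light/dark cycle at 18–20 °C. Chronic renal failure was induced by long-term dietary adenine. The melanin was given orally at 100 or 200 mg kg–1, alone or with Haikunshenxi capsule as positive drug, with ten mice per group. Weight growth rate (%) and kidney index (mg g–1) were recorded.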

[16] = tested on: Mus musculus; assay: Protective effect against adenine-induced chronic renal failure in Kunming mouse assessed as nephridial IL-6 levels at 200 mg/kg, ig qd administered for 4 successive weeks with haikunshenxi capsule (reference value: 20.85 +/- 0.11 pg/ml); format: functional
[17] = tested on: Mus musculus; assay: Protective effect against adenine-induced chronic renal failure in ig dosed Kunming mouse assessed as increase in total protein levels in serum administered as qd for 4 successive weeks by coomassie brilliant blue method; format: functional, organism-based
Procedure, shortened: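 Adenine-fed CRF model in male Kunming mice (20 ± 5 g) housed at 18–20 °C on a 12 h light/dark cycle. Oral dosing at 100 or 200 mg kg–1, with or without Haikunshenxi capsule; ten mice per group. Serum creatinine, BUN, total protein and albumin measured, each group compared with the model group.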

[18] = tested on: Mus musculus; assay: Protective effect against adenine-induced chronic renal failure in Kunming mouse assessed as nephridial GSH levels at 200 mg/kg, ig qd administered for 4 successive weeks with haikunshenxi capsule by colorimetric method (reference value: 3.05 +/- 0.11 mg/g); format: functional
[19] = tested on: Mus musculus; assay: Protective effect against adenine-induced chronic renal failure in ig dosed Kunming mouse assessed as decrease in nephridial MDA levels administered as qd for 4 successive weeks by thiobarbituric acid method; format: functional, organism-based; procedure, shortened: as §2
[20] = tested on: Mus musculus; assay: Protective effect against adenine-induced chronic renal failure in Kunming mouse assessed as nephridial GSH-PX levels at 200 mg/kg, ig qd administered for 4 successive weeks with haikunshenxi capsule by colorimetric method (reference value: 688.45 +/- 12.67 U/L); format: functional
[21] = tested on: Mus musculus; assay: Protective effect against adenine-induced chronic renal failure in ig dosed Kunming mouse assessed as decrease in nephridial MDA levels administered as qd for 4 successive weeks with haikunshenxi capsule by thiobarbituric acid method; format: functional, organism-based; procedure, shortened: as §2
[22] = tested on: Mus musculus; assay: Protective effect against adenine-induced chronic renal failure in ig dosed Kunming mouse assessed as increase in nephridial GSH levels administered as qd for 4 successive weeks with haikunshenxi capsule by colorimetric method; format: functional, organism-based; procedure, shortened: as §2
[23] = tested on: Mus musculus; assay: Protective effect against adenine-induced chronic renal failure in Kunming mouse assessed as kidney index at 100 mg/kg, ig qd administered for 4 successive weeks with haikunshenxi capsule measured 24 hrs post last dose (reference value: 1.94 +/- 0.03 mg/g); format: functional; procedure, shortened: as §3

Cc1c(=O)c(=O)c2c3c[nH]c4c(C)c(=O)c(=O)c(c5c[nH]c1c52)c43
Activity [1]: 218.12 pg/mL
Activity [2]: 2.88 nmol/mL
Activity [3]: Dose-dependent effect
Activity [4]: Dose-dependent effect
Activity [5]: 46.52 U/mg
Activity [6]: 3.95 nmol/mL
Activity [7]: Dose-dependent effect
Activity [8]: Active
Activity [9]: 76.47 U/mg
Activity [10]: 14.51 pg/mL
viability at 24 h [11]: 100%
Activity [12]: 13.81 pg/mL
Activity [13]: 5.23 mg/g
Activity [14]: Dose-dependent effect
Activity [15]: 1.72 mg/g
Activity [16]: 10.74 pg/mL
Activity [17]: Dose-dependent effect
Activity [18]: 5.38 mg/g
Activity [19]: Dose-dependent effect
Activity [20]: 878.91 U/L
Activity [21]: Dose-dependent effect
Activity [22]: Dose-dependent effect
Activity [23]: 1.18 mg/g
